Here are results for 16 molecules from ChEMBL document CHEMBL1135995, “Structure-activity relationships of methoctramine-related polyamines as muscular nicotinic receptor noncompetitive antagonists. 3. Effect of inserting the tetraamine backbone into a macrocyclic structure” (J Med Chem, 2002).

In test [1] the target is T1, Acetylcholine receptor subunit delta (Torpedo californica) (UniProt P02718).
T1 sequence (whole entry): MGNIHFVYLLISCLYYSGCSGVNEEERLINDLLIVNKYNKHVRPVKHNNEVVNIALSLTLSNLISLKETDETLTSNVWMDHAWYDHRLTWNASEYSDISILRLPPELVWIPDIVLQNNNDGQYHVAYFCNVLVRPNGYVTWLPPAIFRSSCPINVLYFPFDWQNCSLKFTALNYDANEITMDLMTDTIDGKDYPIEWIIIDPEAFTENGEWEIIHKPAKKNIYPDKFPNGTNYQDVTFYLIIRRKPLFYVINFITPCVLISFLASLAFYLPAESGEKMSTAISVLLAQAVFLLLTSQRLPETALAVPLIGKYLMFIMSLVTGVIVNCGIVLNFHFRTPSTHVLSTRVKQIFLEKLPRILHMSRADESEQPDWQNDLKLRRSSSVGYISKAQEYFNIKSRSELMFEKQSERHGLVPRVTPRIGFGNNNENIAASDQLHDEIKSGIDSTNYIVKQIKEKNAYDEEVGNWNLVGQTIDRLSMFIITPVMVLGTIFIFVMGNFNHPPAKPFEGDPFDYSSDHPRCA
To be noted: fish.

Test [2] can be described thus: Antagonist activity against Nicotinic acetylcholine receptor (nAChR) of isolated Frog rectus Abdominis Muscle. The format is functional, tissue-based. To be noted: Amphibia.
Test [3] concerns the target Acetylcholine receptor (Torpedo californica) (UniProt P02710+P02712+P02718+P02714). The test is described as follows: Antagonist activity against Nicotinic acetylcholine receptor (nAChR) of isolated Torpedo. The class given is functional. In a few lines: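 Ethidium fluorescence displacement used nAChR-rich membranes from frozen Torpedo californica electric organ (1 µM receptor) with ethidium 7 µM and carbachol 1 mM in 50 mM NaPi, pH 7.4. Competing ligand was added stepwise, with excitation at 480 nm and emission read at 540-740 nm. Kapp was derived by a logarithmic formula (Herz et al.).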

The next test concerns the target Acetylcholinesterase (Homo sapiens, UniProt P22303). The experiment in a line: Inhibitory activity on Acetylcholinesterase (AChE) from human erythrocytes.
Test [4] deals with Muscarinic acetylcholine receptor M3 (Cavia porcellus) (UniProt Q8VH26). The test is described as follows: Antagonist activity against Muscarinic acetylcholine receptor M3 of isolated Guinea Pig Longitudinal ileum. The class given is functional, tissue-based. In short, it runs like this:
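Guinea pig terminal ileum longitudinal muscle (2 cm segments) in PSS, with tension recorded isotonically. After ≥30 min equilibration, APE curves (0.01-0.5 µM) were run at 30 min intervals, the second serving as control. A new curve followed 60 min antagonist incubation, with the antagonist at a single 5 µM concentration in triplicate. EC50 was estimated graphically, with untreated parallel tissues as controls.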

For test [5], the system named is Muscarinic acetylcholine receptor M2 (Cavia porcellus). The experiment in a line: Antagonist activity against Muscarinic acetylcholine receptor M2 of isolated Guinea Pig Left artium.

A value given as a limit tells only on which side of the number the result lay.

Sequence of Acetylcholinesterase (P22303 whole entry): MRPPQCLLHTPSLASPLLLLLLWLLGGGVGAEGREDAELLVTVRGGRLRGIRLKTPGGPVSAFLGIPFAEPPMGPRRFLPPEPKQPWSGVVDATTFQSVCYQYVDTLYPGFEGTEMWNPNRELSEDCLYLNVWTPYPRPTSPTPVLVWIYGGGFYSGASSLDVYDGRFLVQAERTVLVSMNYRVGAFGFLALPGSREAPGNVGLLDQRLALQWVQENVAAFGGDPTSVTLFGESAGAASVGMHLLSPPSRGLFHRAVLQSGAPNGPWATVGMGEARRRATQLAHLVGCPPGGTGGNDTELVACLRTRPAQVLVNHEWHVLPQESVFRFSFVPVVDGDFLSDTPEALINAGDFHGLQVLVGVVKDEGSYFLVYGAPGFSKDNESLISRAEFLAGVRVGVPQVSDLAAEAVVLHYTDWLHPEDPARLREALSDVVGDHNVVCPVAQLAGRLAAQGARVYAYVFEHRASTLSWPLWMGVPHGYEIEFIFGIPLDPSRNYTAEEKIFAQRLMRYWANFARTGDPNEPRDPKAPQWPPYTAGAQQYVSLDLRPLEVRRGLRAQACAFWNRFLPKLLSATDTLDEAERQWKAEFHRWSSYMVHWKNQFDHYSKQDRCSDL
Sequence of Muscarinic acetylcholine receptor M3 (Cavia porcellus) (Q8VH26 1-587): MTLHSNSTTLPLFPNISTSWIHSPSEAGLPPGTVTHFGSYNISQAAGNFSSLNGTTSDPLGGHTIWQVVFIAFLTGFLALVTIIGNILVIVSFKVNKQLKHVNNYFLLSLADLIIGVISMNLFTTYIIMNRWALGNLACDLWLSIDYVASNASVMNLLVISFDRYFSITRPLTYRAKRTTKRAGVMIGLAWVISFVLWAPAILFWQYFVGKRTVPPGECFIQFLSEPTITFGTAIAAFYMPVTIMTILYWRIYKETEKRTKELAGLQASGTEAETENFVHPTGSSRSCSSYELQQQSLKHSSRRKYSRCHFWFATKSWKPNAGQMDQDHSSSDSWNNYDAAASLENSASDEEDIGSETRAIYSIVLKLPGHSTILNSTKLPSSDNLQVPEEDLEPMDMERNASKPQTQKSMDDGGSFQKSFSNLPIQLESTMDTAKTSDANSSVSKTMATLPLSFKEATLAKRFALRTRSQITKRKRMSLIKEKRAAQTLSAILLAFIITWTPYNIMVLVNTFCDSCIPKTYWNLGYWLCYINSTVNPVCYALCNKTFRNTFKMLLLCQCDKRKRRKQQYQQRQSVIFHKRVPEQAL

What is called IC50 is the concentration needed to halve the response being measured. Low readings indicate greater potency, high ones weaker potency. `COc1ccccc1CN(CCCCCCN)CCCCCCCCN(CCCCCCN)Cc1ccccc1OC` yielded a pKapp in test [1] of 6.4. Moreover, half-maximal inhibition in test [2] (IC50) required 331 nM.

For `COc1ccccc1CN(CCCCCCCCN(Cc1ccccc1OC)C(=O)CCCCCN)C(=O)CCCCCN`, the pKapp in test [3] stood at 6.46. Moreover, the half-inhibitory concentration (IC50) is 33100 nM against Acetylcholinesterase and 158 nM in test [2].

One may read the pKB as the negative decadic logarithm of the KB, by convention in mol/L. High values mean a low KB, low ones a high KB. `COc1ccccc1CN1CCCCCCN(C)CCCCCCCCN(C)CCCCCCN(Cc2ccccc2OC)Cc2ccc(cc2)Cc2ccc(cc2)C1` yielded a pKapp in test [3] of 6.21. The pKB in test [4] and in test [5] was under 5 each time. For the same molecule, the IC50 in test [2] was 229 nM.

In test [1], `COc1ccccc1CN1CCCCCCCCN(Cc2ccccc2OC)CCCCCCNCc2ccc(cc2)CNCCCCCC1` had a pKapp of 6.01. The IC50 in test [2] is 324 nM.

As for `COc1ccccc1CN1CCCCCCCCN(Cc2ccccc2OC)CCCCCCNCc2ccc(cc2)-c2ccc(cc2)CNCCCCCC1`, the pKapp in test [1] stood at 5.48. The midpoint of inhibition in test [2], the IC50, lay at 1200 nM.

The molecule `COc1ccccc1CN1CCCCCC(=O)N(C)CCCCCCCCN(C)C(=O)CCCCCN(Cc2ccccc2OC)Cc2ccc(cc2)-c2ccc(cc2)C1` yielded a pKapp in test [3] of 5.1. Moreover, the figures for the concentration for half-maximal inhibition (IC50) (on Acetylcholinesterase; in test [2]) were 53700 nM and 525 nM, respectively.

In turn, `COc1ccccc1CN(C)CCCCCC(=O)N(C)CCCCCCCCN(C)C(=O)CCCCCN(C)Cc1ccccc1OC` registered a pKapp in test [3] of 4.99. Moreover, the pKB in test [4] was 5.55; in test [5], 6.39.

In turn, `COc1ccccc1CN1CCCCCCN(C)CCCCCCCCN(C)CCCCCCN(Cc2ccccc2OC)Cc2ccc(cc2)-c2ccc(cc2)C1` gave a pKapp in test [3] of 6.35. This molecule gave an IC50 in test [2] of 447 nM.

For the molecule `COc1ccccc1CNCCCCCCNCc1ccc(-c2ccc(-c3ccc(CNCCCCCCNCc4ccccc4OC)cc3)cc2)cc1`, the pKapp in test [3] turned out to be 6.35. For the same molecule, the pKB in test [4] and in test [5] was under 5 each time. Further, the IC50 in test [2] is 501 nM.

In the case of `CN1CCCCCCCCN(C)CCCCCCNCc2ccc(cc2)-c2ccc(cc2)CNCCCCCC1`, the pKapp in test [3] was under 4. Further, the IC50 in test [2] is 4270 nM.

As to `COc1ccccc1CN1CCCCCCCCN(Cc2ccccc2OC)C(=O)CCCCCNCc2ccc(cc2)CNCCCCCC1=O`, the pKapp in test [3] is 6.47. For the same molecule, the negative-log KB (pKB) in test [4] and in test [5] was under 5 each time. The IC50 at Acetylcholinesterase is 1410 nM; in test [2] it was 170 nM.

In test [3], `COc1ccccc1CN1CCCCCCCCN(Cc2ccccc2OC)CCCCCCNCc2ccc(cc2)Cc2ccc(cc2)CNCCCCCC1` registered a pKapp of 6.26. Moreover, the negative-log KB (pKB) in test [4] was under 5. The IC50 in test [2] was 191 nM.

Take `COc1ccccc1CNCCCCCCNCCCCCCCCNCCCCCCNCc1ccccc1OC` [METHOCTRAMINE]: the pKapp in test [3] came to 6.21. In test [4], the negative logarithm of the KB (pKB) is 6.14. Moreover, the half-inhibitory concentration (IC50) in test [2] is 1170 nM.

In test [3], `COc1ccccc1CN1CCCCCCCCN(Cc2ccccc2OC)C(=O)CCCCCNCc2ccc(cc2)-c2ccc(cc2)CNCCCCCC1=O` showed a pKapp of 6.64. Besides, the negative-log KB (pKB) in test [4] and in test [5] was under 5 each time. Besides, the figures for the IC50 (against Acetylcholinesterase; in test [2]) were 3390 nM and 589 nM, respectively.

Consider `COc1ccccc1CN1CCCCCCN(C)CCCCCCCCN(C)CCCCCCN(Cc2ccccc2OC)Cc2ccc(cc2)C1`, for which the pKapp in test [3] amounted to 6.43. In test [2], this molecule gave an IC50 of 3470 nM.

`COc1ccccc1CNCCCCCCNCCCCCCCCCCCCNCCCCCCNCc1ccccc1OC` registered a pKapp in test [3] of 5.66. The pKB is 5.98 in test [4] and 7.35 in test [5].
